The source made the active and inactive calls.
Key:
Type in all cases: functional, cell-based
T47D = assay: Growth inhibition of human T47D cells at 10^-5 M incubated for 48 hrs by sulforhodamine B assay
Method in brief: (§1)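 Tested at a single concentration of 1 × 10−5 M as part of the NCI59 cell-line one-dose screen.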

CCRF-CEM = assay: Growth inhibition of human CCRF-CEM cells at 10^-5 M incubated for 48 hrs by sulforhodamine B assay
Method in brief: (§2)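 Run in the NCI59 one-dose cell-line screen, with each compound tested at a single concentration of 1 × 10−5 M.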

MDA-MB-231 = assay: Growth inhibition of human MDA-MB-231 cells at 10^-5 M incubated for 48 hrs by sulforhodamine B assay; method in brief: as §2
HOP-92 = assay: Growth inhibition of human HOP92 cells at 10^-5 M incubated for 48 hrs by sulforhodamine B assay; method in brief: as §2
COLO 205 = assay: Growth inhibition of human COLO205 cells at 10^-5 M incubated for 48 hrs by sulforhodamine B assay; method in brief: as §2
K562 = assay: Growth inhibition of human K562 cells at 10^-5 M incubated for 48 hrs by sulforhodamine B assay; method in brief: as §2
SF-539 = assay: Growth inhibition of human SF539 cells at 10^-5 M incubated for 48 hrs by sulforhodamine B assay; method in brief: as §2
OVCAR-3 = assay: Growth inhibition of human OVCAR3 cells at 10^-5 M incubated for 48 hrs by sulforhodamine B assay; method in brief: as §2
SW-620 = assay: Growth inhibition of human SW620 cells at 10^-5 M incubated for 48 hrs by sulforhodamine B assay; method in brief: as §1
SK-MEL-2 = assay: Growth inhibition of human SK-MEL-2 cells at 10^-5 M incubated for 48 hrs by sulforhodamine B assay; method in brief: as §2
UACC-257 = assay: Growth inhibition of human UACC257 cells at 10^-5 M incubated for 48 hrs by sulforhodamine B assay; method in brief: as §1
NCI-H460 = assay: Growth inhibition of human NCI-H460 cells at 10^-5 M incubated for 48 hrs by sulforhodamine B assay; method in brief: as §2
SR = assay: Growth inhibition of human SR cells at 10^-5 M incubated for 48 hrs by sulforhodamine B assay; method in brief: as §2
EKVX = assay: Growth inhibition of human EKVX cells at 10^-5 M incubated for 48 hrs by sulforhodamine B assay; method in brief: as §2
A549 = assay: Growth inhibition of human A549/ATCC cells at 10^-5 M incubated for 48 hrs by sulforhodamine B assay; method in brief: as §2
RXF 393 = assay: Growth inhibition of human RXF393 cells at 10^-5 M incubated for 48 hrs by sulforhodamine B assay; method in brief: as §2
MCF7 = assay: Growth inhibition of human MCF7 cells at 10^-5 M incubated for 48 hrs by sulforhodamine B assay; method in brief: as §2
ACHN = assay: Growth inhibition of human ACHN cells at 10^-5 M incubated for 48 hrs by sulforhodamine B assay; method in brief: as §2
NCI/ADR-RES = assay: Growth inhibition of human NCI/ADR-RES cells at 10^-5 M incubated for 48 hrs by sulforhodamine B assay; method in brief: as §2
CAKI-1 = assay: Growth inhibition of human Caki1 cells at 10^-5 M incubated for 48 hrs by sulforhodamine B assay; method in brief: as §2
SF-268 = assay: Growth inhibition of human SF268 cells at 10^-5 M incubated for 48 hrs by sulforhodamine B assay; method in brief: as §2
PC-3 = assay: Growth inhibition of human PC3 cells at 10^-5 M incubated for 48 hrs by sulforhodamine B assay; method in brief: as §2
RPMI-8226 = assay: Growth inhibition of human RPMI8226 cells at 10^-5 M incubated for 48 hrs by sulforhodamine B assay; method in brief: as §2
Hs-578T = assay: Growth inhibition of human Hs 578T cells at 10^-5 M incubated for 48 hrs by sulforhodamine B assay; method in brief: as §2
SN12C = assay: Growth inhibition of human SN12C cells at 10^-5 M incubated for 48 hrs by sulforhodamine B assay; method in brief: as §2
UACC-62 = assay: Growth inhibition of human UACC62 cells at 10^-5 M incubated for 48 hrs by sulforhodamine B assay; method in brief: as §1
SK-MEL-28 = assay: Growth inhibition of human SK-MEL-28 cells at 10^-5 M incubated for 48 hrs by sulforhodamine B assay; method in brief: as §2
HCC 2998 = assay: Growth inhibition of human HCC2998 cells at 10^-5 M incubated for 48 hrs by sulforhodamine B assay; method in brief: as §2
U-251 = assay: Growth inhibition of human U251 cells at 10^-5 M incubated for 48 hrs by sulforhodamine B assay; method in brief: as §1
LOX IMVI = assay: Growth inhibition of human LOXIMVI cells at 10^-5 M incubated for 48 hrs by sulforhodamine B assay; method in brief: as §2
HL-60(TB) = assay: Growth inhibition of human HL-60(TB) cells at 10^-5 M incubated for 48 hrs by sulforhodamine B assay
Method in brief: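 Run in the NCI59 cell-line one-dose screen, with each compound tested at a single concentration of 1 × 10−5 M.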

HCT-15 = assay: Growth inhibition of human HCT15 cells at 10^-5 M incubated for 48 hrs by sulforhodamine B assay; method in brief: as §2
SK-OV-3 = assay: Growth inhibition of human SKOV3 cells at 10^-5 M incubated for 48 hrs by sulforhodamine B assay; method in brief: as §2
SNB-75 = assay: Growth inhibition of human SNB75 cells at 10^-5 M incubated for 48 hrs by sulforhodamine B assay; method in brief: as §2
MOLT-4 = assay: Growth inhibition of human MOLT4 cells at 10^-5 M incubated for 48 hrs by sulforhodamine B assay; method in brief: as §2
IGROV-1 = assay: Growth inhibition of human IGROV1 cells at 10^-5 M incubated for 48 hrs by sulforhodamine B assay; method in brief: as §2
SNB-19 = assay: Growth inhibition of human SNB19 cells at 10^-5 M incubated for 48 hrs by sulforhodamine B assay; method in brief: as §2
NCI-H23 = assay: Growth inhibition of human NCI-H23 cells at 10^-5 M incubated for 48 hrs by sulforhodamine B assay; method in brief: as §2
HCT-116 = assay: Growth inhibition of human HCT116 cells at 10^-5 M incubated for 48 hrs by sulforhodamine B assay; method in brief: as §2
M14 = assay: Growth inhibition of human M14 cells at 10^-5 M incubated for 48 hrs by sulforhodamine B assay; method in brief: as §2
HT-29 = assay: Growth inhibition of human HT-29 cells at 10^-5 M incubated for 48 hrs by sulforhodamine B assay; method in brief: as §2
MDA-MB-435 = assay: Growth inhibition of human MDA-MB-435 cells at 10^-5 M incubated for 48 hrs by sulforhodamine B assay; method in brief: as §2
OVCAR-5 = assay: Growth inhibition of human OVCAR5 cells at 10^-5 M incubated for 48 hrs by sulforhodamine B assay; method in brief: as §2
DU-145 = assay: Growth inhibition of human DU145 cells at 10^-5 M incubated for 48 hrs by sulforhodamine B assay; method in brief: as §2
BT-549 = assay: Growth inhibition of human BT549 cells at 10^-5 M incubated for 48 hrs by sulforhodamine B assay; method in brief: as §2
NCI-H226 = assay: Growth inhibition of human NCI-H226 cells at 10^-5 M incubated for 48 hrs by sulforhodamine B assay; method in brief: as §2
KM12 = assay: Growth inhibition of human KM12 cells at 10^-5 M incubated for 48 hrs by sulforhodamine B assay; method in brief: as §2
HOP-62 = assay: Growth inhibition of human HOP62 cells at 10^-5 M incubated for 48 hrs by sulforhodamine B assay; method in brief: as §2
OVCAR-4 = assay: Growth inhibition of human OVCAR4 cells at 10^-5 M incubated for 48 hrs by sulforhodamine B assay; method in brief: as §2
SF-295 = assay: Growth inhibition of human SF295 cells at 10^-5 M incubated for 48 hrs by sulforhodamine B assay; method in brief: as §2
NCI-H322M = assay: Growth inhibition of human NCI-H322M cells at 10^-5 M incubated for 48 hrs by sulforhodamine B assay; method in brief: as §2
A498 = assay: Growth inhibition of human A498 cells at 10^-5 M incubated for 48 hrs by sulforhodamine B assay; method in brief: as §2
TK-10 = assay: Growth inhibition of human TK10 cells at 10^-5 M incubated for 48 hrs by sulforhodamine B assay; method in brief: as §1
OVCAR-8 = assay: Growth inhibition of human OVCAR8 cells at 10^-5 M incubated for 48 hrs by sulforhodamine B assay; method in brief: as §2
SK-MEL-5 = assay: Growth inhibition of human SK-MEL-5 cells at 10^-5 M incubated for 48 hrs by sulforhodamine B assay; method in brief: as §2
NCI-H522 = assay: Growth inhibition of human NCI-H522 cells at 10^-5 M incubated for 48 hrs by sulforhodamine B assay; method in brief: as §2
UO-31 = assay: Growth inhibition of human UO31 cells at 10^-5 M incubated for 48 hrs by sulforhodamine B assay; method in brief: as §1
786-0 = assay: Growth inhibition of human 786-0 cells at 10^-5 M incubated for 48 hrs by sulforhodamine B assay; method in brief: as §2

Measured: growth inhibition (GI)

COC(=O)C[C@H]1C(C)(C)[C@H](OC(=O)C(C)C)[C@@H]2[C@@H](OC(=O)C(C)C)[C@@]34O[C@]2(O)[C@]1(C)[C@H]3CC[C@]1(C)[C@H]4CC(=O)O[C@H]1c1ccoc1
inactive: T47D | CCRF-CEM | MDA-MB-231 | HOP-92 | COLO 205 | K562 | SF-539 | OVCAR-3 | SW-620 | SK-MEL-2 | UACC-257 | NCI-H460 | SR | EKVX | A549 | RXF 393 | MCF7 | ACHN | NCI/ADR-RES | CAKI-1 | SF-268 | PC-3 | RPMI-8226 | Hs-578T | SN12C | UACC-62 | SK-MEL-28 | HCC 2998 | U-251 | LOX IMVI | HL-60(TB) | HCT-15 | SK-OV-3 | SNB-75 | MOLT-4 | IGROV-1 | SNB-19 | NCI-H23 | HCT-116 | M14 | HT-29 | MDA-MB-435 | OVCAR-5 | DU-145 | BT-549 | NCI-H226 | KM12 | HOP-62 | OVCAR-4 | SF-295 | NCI-H322M | A498 | TK-10 | OVCAR-8 | SK-MEL-5 | NCI-H522 | UO-31 | 786-0

CC[C@H](C)C(=O)O[C@@H]1[C@@H]2[C@@H](OC(=O)C(C)C)[C@@]34O[C@]2(O)[C@@](C)([C@@H](CC(=O)OC)C1(C)C)[C@H]3CC[C@]1(C)C4=CC(=O)O[C@H]1C1=CC(O)OC1=O (stereo partly specified)
inactive: T47D | CCRF-CEM | MDA-MB-231 | HOP-92 | COLO 205 | K562 | SF-539 | OVCAR-3 | SW-620 | SK-MEL-2 | UACC-257 | NCI-H460 | SR | EKVX | A549 | RXF 393 | MCF7 | ACHN | NCI/ADR-RES | CAKI-1 | SF-268 | PC-3 | RPMI-8226 | Hs-578T | SN12C | UACC-62 | SK-MEL-28 | HCC 2998 | U-251 | LOX IMVI | HL-60(TB) | HCT-15 | SK-OV-3 | SNB-75 | MOLT-4 | IGROV-1 | SNB-19 | NCI-H23 | HCT-116 | M14 | HT-29 | MDA-MB-435 | OVCAR-5 | DU-145 | BT-549 | NCI-H226 | KM12 | HOP-62 | OVCAR-4 | SF-295 | NCI-H322M | A498 | TK-10 | OVCAR-8 | SK-MEL-5 | NCI-H522 | UO-31 | 786-0
